Assay results taken from PMC9340768 (Journal of Medicinal Chemistry, 2022).
Blank lines part the entries; values can stand above or below the molecule they belong to.

How the values were obtained:
CD137 [1] = target: T1, CD137 (Homo sapiens, UniProt Q07011+Q96NY8); experiment: tumor cell/CD137 reporter coculture assay with other tumor cell lines; format: cell-based
Procedure, shortened: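 A Jurkat reporter line expressing human CD137 and a CD137-responsive luciferase element was cocultured with 10,000 cells of the indicated tumor line, with or without test compound, for 6 h at 37 °C, 5% CO2. Bio-Glo luciferase reagent was then added and luminescence read. Fold induction was calculated as RLU over background wells without test article.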

[2] = tested on: human PBMCs cocultured with HT1376; experiment: PBMC/HT1376 coculture cytokine secretion assay; format: cell-based; settings: anti-CD3 stimulated PBMCs with HT1376
Procedure, shortened: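 Frozen healthy-donor human PBMCs were thawed, washed in PBS with benzonase and resuspended in RPMI with 10% heat-inactivated FBS, HEPES and glutamine. PBMCs (1 × 10^6/mL) were plated with tumor cells (1 × 10^5/mL) at 10:1, stimulated with soluble anti-CD3 OKT3 (100 ng/mL), and given diluted test compound. Incubation was 2 days at 37 °C, 5% CO2. Supernatant IFNγ and IL-2 were measured by Luminex; four-parameter fit, n = 3.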

CD137 [3] = target: T1, CD137; settings: cited from earlier work
CD137 [4] = target: T1, CD137; experiment: HT1376/CD137 reporter coculture assay; format: cell-based; settings: BCY10000 relative to BCY8854
[5] = Pharmacokinetics in Sprague-Dawley rats; settings: rat, in vivo, iv, 2 mg/kg, CL (mL/min/kg), SD rats, 2 mg/kg IV bolus
human CD137 = human CD137 (Homo sapiens, UniProt Q07011); experiment: SPR binding to human CD137

T1 sequence (Q07011 24-255): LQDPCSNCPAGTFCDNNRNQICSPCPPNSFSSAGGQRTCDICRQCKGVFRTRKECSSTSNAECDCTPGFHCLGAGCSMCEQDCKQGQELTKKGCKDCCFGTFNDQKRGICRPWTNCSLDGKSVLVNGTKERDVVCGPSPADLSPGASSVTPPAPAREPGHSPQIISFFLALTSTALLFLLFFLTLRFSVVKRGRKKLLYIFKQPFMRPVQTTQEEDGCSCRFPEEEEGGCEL
T1 sequence (Q96NY8 32-510): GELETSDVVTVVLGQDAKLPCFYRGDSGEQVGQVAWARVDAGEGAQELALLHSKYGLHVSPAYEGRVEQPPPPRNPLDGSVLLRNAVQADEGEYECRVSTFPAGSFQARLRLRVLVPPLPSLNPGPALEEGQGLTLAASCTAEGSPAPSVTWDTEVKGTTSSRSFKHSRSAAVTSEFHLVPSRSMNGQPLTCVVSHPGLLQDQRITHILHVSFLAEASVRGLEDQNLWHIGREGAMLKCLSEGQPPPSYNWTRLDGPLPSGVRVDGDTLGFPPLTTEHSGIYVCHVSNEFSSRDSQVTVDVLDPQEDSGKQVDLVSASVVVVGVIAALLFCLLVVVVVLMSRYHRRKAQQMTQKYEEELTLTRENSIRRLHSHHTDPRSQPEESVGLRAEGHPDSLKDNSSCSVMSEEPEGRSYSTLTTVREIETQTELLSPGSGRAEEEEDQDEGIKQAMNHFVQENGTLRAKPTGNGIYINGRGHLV

- concentration above which agonism is reduced (hook effect) (CD137 [1]; tumor cell/CD137 reporter coculture): above 300 nM
Compound: CCCC[C@@H]1NC(=O)[C@H](Cc2ccc(O)cc2)NC(=O)[C@@H]2CCCN2C(=O)[C@H](CC(=O)O)NC(=O)[C@H](C)NC(=O)[C@H](Cc2ccccc2)NC(=O)[C@@H]2CSCCC(=O)N3CN(CN(C3)C(=O)CCSC[C@@H](C(=O)N[C@@H](CNC(=O)CCOCCOCCOCCOCCOCCOCCOCCOCCOCCOCCOCCOCCn3cc(CCC(=O)NCCC(=O)N(C)CC(=O)N(C)CC(=O)N(C)CC(=O)N(C)CC(=O)N(C)CC(=O)N(C)CC(=O)N(C)CC(=O)N(C)CC(=O)N(C)CC(=O)N(C)CC(=O)N[C@H]4CSCCC(=O)N5CN6CN(C5)C(=O)CCSC[C@H](NC(=O)[C@@H](CC(=O)O)NC(=O)[C@H](Cc5cccc7ccccc57)NC(=O)[C@@H]5CCCN5C4=O)C(=O)N[C@@H](CCSC)C(=O)N[C@@H](CCCCNC(=N)N)C(=O)N[C@@H](CC(=O)O)C(=O)N[C@@H](Cc4c[nH]c5ccccc45)C(=O)N[C@@H](CO)C(=O)N[C@@H]([C@@H](C)O)C(=O)N4CCC[C@H]4C(=O)N4C[C@H](O)C[C@H]4C(=O)N[C@@H](Cc4c[nH]c5ccccc45)C(=O)N[C@H](C(N)=O)CSCCC6=O)nn3)C(N)=O)NC1=O)C(=O)CCSC[C@H](NC(=O)[C@H](C)NC(C)=O)C(=O)N[C@@H]([C@@H](C)CC)C(=O)N[C@@H](CCC(=O)O)C(=O)N[C@@H](CCC(=O)O)C(=O)NCC(=O)N[C@@H](CCC(N)=O)C(=O)N[C@@H](Cc1ccc(O)cc1)C(=O)N2 [BCY8854]
- CD137 agonism in coculture with MC38-Nectin-4 or parental MC38 (CD137 [1]; 6 h treatment, Jurkat CD137 reporter): dose-dependent agonism of CD137 was observed only in the presence of the Nectin-4-expressing MC38 clone
- secretion of proinflammatory cytokines IFNγ and IL-2 [2]: dose-dependent increase
- CD137 agonism in coculture with Nectin-4 null PC3 (CD137 [3]): not with a Nectin-4 null PC3 cell line
- CD137 agonism in coculture with HT1376 and NCI-H292 (CD137 [3]; tumor lines endogenously expressing Nectin-4): CD137 agonism was also observed

- improvement of Emax (CD137 [4]): 1.5 fold
- improvement of in vitro potency (EC50) (CD137 [4]): fourfold
- clearance [5]: 19 mL/min/kg
Compound: CCCC[C@@H]1NC(=O)[C@H](Cc2ccc(O)cc2)NC(=O)[C@@H]2CCCN2C(=O)[C@H](CC(=O)O)NC(=O)[C@H](C)NC(=O)[C@H](Cc2ccccc2)NC(=O)[C@@H]2CSCCC(=O)N3CN(CN(C3)C(=O)CCSC[C@@H](C(=O)N[C@@H](CNC(=O)CCOCCOCCOCCOCCOCCOCCOCCOCCOCCOCCOCCOCCn3cc(CCC(=O)NCCC(=O)N(C)CC(=O)N(C)CC(=O)N(C)CC(=O)N(C)CC(=O)N(C)CC(=O)N(C)CC(=O)N(C)CC(=O)N(C)CC(=O)N(C)CC(=O)N(C)CC(=O)N[C@H]4CSCCC(=O)N5CN6CN(C5)C(=O)CCSC[C@H](NC(=O)[C@@H](CC(=O)O)NC(=O)[C@H](Cc5cccc7ccccc57)NC(=O)[C@@H]5CCCN5C4=O)C(=O)N[C@@H](CCSC)C(=O)N[C@@H](CCCCNC(=N)N)C(=O)N[C@@H](CC(=O)O)C(=O)N[C@@H](Cc4c[nH]c5ccccc45)C(=O)N[C@@H](CO)C(=O)N[C@@H]([C@@H](C)O)C(=O)N4CCC[C@H]4C(=O)N4C[C@H](O)C[C@H]4C(=O)N[C@@H](Cc4c[nH]c5ccccc45)C(=O)N[C@H](C(N)=O)CSCCC6=O)nn3)C(N)=O)NC1=O)C(=O)CCSC[C@H](NC(C)=O)C(=O)N[C@@H](CC(C)(C)C)C(=O)N1CCC[C@H]1C(=O)N[C@@H](CCC(=O)O)C(=O)N[C@H](C)C(=O)N1CCC[C@H]1C(=O)N[C@@H](Cc1ccc(O)cc1)C(=O)N2 [BCY10000]
- secretion of proinflammatory cytokines IFNγ and IL-2 [2]: dose-dependent increase

Compound: CCCC[C@@H]1NC(=O)[C@H](Cc2ccc(O)cc2)NC(=O)[C@@H]2CCCN2C(=O)[C@H](CC(N)=O)NC(=O)[C@H](C)NC(=O)[C@H](Cc2ccccc2)NC(=O)[C@@H]2CSCCC(=O)N3CN(CN(C3)C(=O)CCSC[C@H](NC(C)=O)C(=O)N[C@@H](CC(C)(C)C)C(=O)N3CCC[C@H]3C(=O)N[C@@H](CCC(=O)O)C(=O)N[C@H](CCCCNC(=O)CCc3cn(CCOCCOCCOCCN(CCOCCOCCOCCC(=O)N[C@H]4CSCCC(=O)N5CN6CN(C5)C(=O)CCSC[C@H](NC(=O)[C@@H](CC(=O)O)NC(=O)[C@H](Cc5cccc7ccccc57)NC(=O)[C@@H]5CCCN5C4=O)C(=O)N[C@@H](CCSC)C(=O)N[C@@H](CCCCNC(=N)N)C(=O)N[C@@H](CC(=O)O)C(=O)N[C@@H](Cc4c[nH]c5ccccc45)C(=O)N[C@@H](CO)C(=O)N[C@@H]([C@@H](C)O)C(=O)N4CCC[C@H]4C(=O)N4C[C@H](O)C[C@H]4C(=O)N[C@@H](Cc4c[nH]c5ccccc45)C(=O)N[C@H](C(N)=O)CSCCC6=O)CCOCCOCCOCCn4cc(CCC(=O)NCCCC[C@H]5NC(=O)[C@H](CCC(=O)O)NC(=O)[C@@H]6CCCN6C(=O)[C@H](CC(C)(C)C)NC(=O)[C@@H](NC(C)=O)CSCCC(=O)N6CN7CN(C6)C(=O)CCSC[C@H](NC(=O)[C@H](Cc6ccc(O)cc6)NC(=O)[C@@H]6CCCN6C5=O)C(=O)N[C@@H](Cc5ccccc5)C(=O)N[C@@H](C)C(=O)N[C@@H](CC(N)=O)C(=O)N5CCC[C@H]5C(=O)N[C@@H](Cc5ccc(O)cc5)C(=O)N[C@@H](CCCC)C(=O)N[C@H](C(N)=O)CSCCC7=O)nn4)nn3)C(=O)N3CCC[C@H]3C(=O)N[C@@H](Cc3ccc(O)cc3)C(=O)N2)C(=O)CCSC[C@@H](C(N)=O)NC1=O [BCY12486]
- Kd (human CD137): ~8 nM

- Kd (human CD137): ~8 nM
Compound: CCCC[C@@H]1NC(=O)[C@H](Cc2ccc(O)cc2)NC(=O)[C@@H]2CCCN2C(=O)[C@H](CCC(=O)O)NC(=O)[C@H](C)NC(=O)[C@H](Cc2ccccc2)NC(=O)[C@@H]2CSCCC(=O)N3CN(CN(C3)C(=O)CCSC[C@H](NC(C)=O)C(=O)N[C@@H](CC(C)(C)C)C(=O)N3CCC[C@H]3C(=O)N[C@@H](CCC(=O)O)C(=O)N[C@H](CCCCNC(=O)CCc3cn(CCOCCOCCOCCN(CCOCCOCCOCCC(=O)N[C@H]4CSCCC(=O)N5CN6CN(C5)C(=O)CCSC[C@H](NC(=O)[C@@H](CC(=O)O)NC(=O)[C@H](Cc5cccc7ccccc57)NC(=O)[C@@H]5CCCN5C4=O)C(=O)N[C@@H](CCSC)C(=O)N[C@@H](CCCCNC(=N)N)C(=O)N[C@@H](CC(=O)O)C(=O)N[C@@H](Cc4c[nH]c5ccccc45)C(=O)N[C@@H](CO)C(=O)N[C@@H]([C@@H](C)O)C(=O)N4CCC[C@H]4C(=O)N4C[C@H](O)C[C@H]4C(=O)N[C@@H](Cc4c[nH]c5ccccc45)C(=O)N[C@H](C(N)=O)CSCCC6=O)CCOCCOCCOCCn4cc(CCC(=O)NCCCC[C@H]5NC(=O)[C@H](CCC(=O)O)NC(=O)[C@@H]6CCCN6C(=O)[C@H](CC(C)(C)C)NC(=O)[C@@H](NC(C)=O)CSCCC(=O)N6CN7CN(C6)C(=O)CCSC[C@H](NC(=O)[C@H](Cc6ccc(O)cc6)NC(=O)[C@@H]6CCCN6C5=O)C(=O)N[C@@H](Cc5ccccc5)C(=O)N[C@@H](C)C(=O)N[C@@H](CCC(=O)O)C(=O)N5CCC[C@H]5C(=O)N[C@@H](Cc5ccc(O)cc5)C(=O)N[C@@H](CCCC)C(=O)N[C@H](C(N)=O)CSCCC7=O)nn4)nn3)C(=O)N3CCC[C@H]3C(=O)N[C@@H](Cc3ccc(O)cc3)C(=O)N2)C(=O)CCSC[C@@H](C(N)=O)NC1=O [BCY12487]

Compound: CCCC[C@@H]1NC(=O)[C@H](Cc2ccc(O)cc2)NC(=O)[C@@H]2CCCN2C(=O)[C@H](CC(=O)O)NC(=O)[C@H](C)NC(=O)[C@H](Cc2ccccc2)NC(=O)[C@@H]2CSCCC(=O)N3CN(CN(C3)C(=O)CCSC[C@@H](C(=O)N[C@@H](C)C(N)=O)NC1=O)C(=O)CCSC[C@H](NC(C)=O)C(=O)N[C@@H](CC(C)(C)C)C(=O)N1CCC[C@H]1C(=O)N[C@@H](CCC(=O)O)C(=O)N[C@H](CCCCNC(=O)CCc1cn(CCOCCOCCOCCN(CCOCCOCCOCCC(=O)N[C@H]3CSCCC(=O)N4CN5CN(C4)C(=O)CCSC[C@H](NC(=O)[C@@H](CC(=O)O)NC(=O)[C@H](Cc4cccc6ccccc46)NC(=O)[C@@H]4CCCN4C3=O)C(=O)N[C@@H](CCSC)C(=O)N[C@@H](CCCCNC(=N)N)C(=O)N[C@@H](CC(=O)O)C(=O)N[C@H](Cc3c[nH]c4ccccc34)C(=O)N[C@@H](CO)C(=O)N[C@@H]([C@@H](C)O)C(=O)N3CCC[C@H]3C(=O)N3C[C@H](O)C[C@H]3C(=O)N[C@H](Cc3c[nH]c4ccccc34)C(=O)N[C@H](C(N)=O)CSCCC5=O)CCOCCOCCOCCn3cc(CCC(=O)NCCCC[C@H]4NC(=O)[C@H](CCC(=O)O)NC(=O)[C@@H]5CCCN5C(=O)[C@H](CC(C)(C)C)NC(=O)[C@@H](NC(C)=O)CSCCC(=O)N5CN6CN(C5)C(=O)CCSC[C@H](NC(=O)[C@H](Cc5ccc(O)cc5)NC(=O)[C@@H]5CCCN5C4=O)C(=O)N[C@@H](Cc4ccccc4)C(=O)N[C@@H](C)C(=O)N[C@@H](CC(=O)O)C(=O)N4CCC[C@H]4C(=O)N[C@@H](Cc4ccc(O)cc4)C(=O)N[C@@H](CCCC)C(=O)N[C@H](C(=O)N[C@@H](C)C(N)=O)CSCCC6=O)nn3)nn1)C(=O)N1CCC[C@H]1C(=O)N[C@@H](Cc1ccc(O)cc1)C(=O)N2 [BCY13144]
- secretion of proinflammatory cytokines IFNγ and IL-2 [2]: No IL-2 or IFNγ secretion was observed
